pIC50: −log10 of the molar value.

The target in the assay is T1, Prostaglandin G/H synthase 1 (Ovis aries, UniProt P05979).
T1 sequence (P05979 whole entry): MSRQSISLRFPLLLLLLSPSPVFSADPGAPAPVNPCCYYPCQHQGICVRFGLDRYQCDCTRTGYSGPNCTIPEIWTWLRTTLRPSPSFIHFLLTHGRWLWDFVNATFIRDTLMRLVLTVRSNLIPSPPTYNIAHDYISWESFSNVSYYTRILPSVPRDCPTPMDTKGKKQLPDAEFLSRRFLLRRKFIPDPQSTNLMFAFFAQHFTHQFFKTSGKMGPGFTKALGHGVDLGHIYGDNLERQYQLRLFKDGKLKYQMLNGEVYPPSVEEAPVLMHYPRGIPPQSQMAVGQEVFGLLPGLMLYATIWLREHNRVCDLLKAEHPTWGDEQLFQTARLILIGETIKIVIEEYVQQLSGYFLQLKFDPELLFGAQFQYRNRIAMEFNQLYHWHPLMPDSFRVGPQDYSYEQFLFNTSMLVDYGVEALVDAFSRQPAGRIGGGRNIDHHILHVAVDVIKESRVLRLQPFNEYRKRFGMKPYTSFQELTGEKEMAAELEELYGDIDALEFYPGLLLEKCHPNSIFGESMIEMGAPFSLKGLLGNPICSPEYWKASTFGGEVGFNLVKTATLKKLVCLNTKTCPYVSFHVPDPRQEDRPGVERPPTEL
In words: Inhibition of ovine COX1 using arachidonic acid as substrate incubated for 1 min prior to substrate addition measured for 25 secs by TMPD-based chromogenic assay. The procedure, abridged:
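COX-1 purified from ram seminal vesicles by chromatography. Reaction in Tris HCl buffer (100 mM, pH 8.0) with hematin, EDTA (3 mM) and enzyme, preincubated with test compound at 25 °C for 1 min. Started with arachidonic acid plus TMPD. Nonenzymatic oxidation subtracted before calculating percent inhibition.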
A word on the pIC50: it is the negative decadic logarithm of the IC50, by convention in mol/L. The low end stands for a large IC50, the high end for a small IC50. Compound `CC(Oc1cc(=O)oc2ccccc12)C(=O)NC12CC3CC(C)(CC(C)(C3)C1)C2` (mixture of isomers) had a pIC50 of 5.48.
As for `CC(Oc1cc(=O)oc2ccccc12)C(=O)Nc1ccncc1` (racemic), the pIC50 was 5.02.
As to `Cc1c(Cl)cccc1NC(=O)C(C)Oc1cc(=O)oc2ccccc12` (racemic), the pIC50 was 5.34.
The compound `CC(Oc1cc(=O)oc2ccccc12)C(=O)Nc1cccc2c(=O)[nH]ccc12` (racemic) gave a pIC50 of 5.53.
In turn, `COc1ccc(NC(=O)C(C)Oc2cc(=O)oc3ccccc23)cc1` (racemic) had a pIC50 of 5.65.
In turn, `CC(Oc1cc(=O)oc2ccccc12)C(=O)N1CCCC1` (racemic) had a pIC50 of 4.86.
`CC(Oc1cc(=O)oc2ccccc12)C(=O)Nc1ccc(C(F)(F)F)cc1C#N` (racemic) gave a pIC50 of 5.02.
`CC(Oc1cc(=O)oc2ccccc12)C(=O)Nc1ccc(F)cc1F` (racemic) had a pIC50 of 5.79.
In turn, `CC(Oc1cc(=O)oc2ccccc12)C(=O)N1CCOCC1` (racemic) showed a pIC50 of 5.30.
`CC(Oc1cc(=O)oc2ccccc12)C(=O)Nc1ccc(N2CCOCC2=O)cc1` (racemic) had a pIC50 of 5.34.

The record behind these values is ChEMBL document CHEMBL2157877, “Synthesis and pharmacological evaluation of N-substituted 2-(2-oxo-2H-chromen-4-yloxy)propanamide as cyclooxygenase inhibitors” (Bioorg Med Chem Lett, 2012).
